# EWS-Fli block – inhibitors of EWS/Fli oncoprotein transcriptional activity; A673 NR0B1-luciferase reporter, viability-normalised; inhibition, % at 12.6 µM; 350,000 compounds, 0.67% hits;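 active means mean inhibition of at least 50% after viability correction, with every replicate also passing that limit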;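 further: firefly luciferase signal divided by Alamar Blue viability fluorescence both relative to DMSO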
# FN deposit inh – fibronectin deposition inhibition; inhibition, % at 12.6 µM; AID 743247; 350,000 compounds, 0.086% hits; AH1F fibroblasts, Alexa488-fibronectin deposition fluorescence, overnight;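 active means mean inhibition across replicates of 30% or more, regardless of how many single replicates reach that level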;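 further: positive control wells lacked labelled fibronectin entirely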
#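 Material: AH1F fibroblast monolayer depositing Alexa488-labelled fibronectin into matrix | Input: 10000 AH1F cells/well | Medium: DMEM plus 2% serum, read in PBS | Reagent: Alexa488-fibronectin, 24 nM final in well | Compound dosing: One dose per compound, pinned | Schedule: 1 h adhesion, overnight exposure | Measured by: Fluorescence at 485 nm excitation, 525 nm emission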
# TWEAK Fn14 block – blocks TWEAK-Fn14 interaction in a reporter cell assay. AID 1159606. TWEAK-stimulated Fn14 reporter cells, luciferase luminescence, 8 h. inhibition, % at 10 µM. 360,000 compounds, 2% hits; in the data active means inhibition above about 50%
# TROY signal inh – inhibitors of TROY-dependent NF-kB signaling; Q293 LMP1-TROYcd NF-kB luciferase reporter, 4 h; inhibition, % at 10 µM; 360,000 compounds, 0.98% hits;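 active means compounds whose plate-normalised and pattern-corrected inhibition of the luciferase reporter signal at the single screening dose is 50% or more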
# Xi reactivation – X-chromosome reactivation activator. 360,000 compounds, 0.055% hits. XiGFP mouse fibroblasts, % GFP-positive cells imaging, 3 d; cells co-treated with 5-aza-dC sensitizer; scaled so ellipticine positive control = 100%. activation, % at 7.58 µM. AID 743238;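 active means mean normalized replicate activation at least 10% and every replicate at or above 10%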;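 further: 0% = median of on-plate neutral control wells and 100% = ellipticine 6 µM median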
#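 Assay system: SV40-immortalized XiGFP fibroblast cells, line 68-5-11; buffer or medium: DMEM plus 5-aza-dC sensitizer; compound: one concentration, pinned; timing: compounds 3 days, fix/stain 15 min at room temperature; benchmarks: positive control ellipticine, 6 µM final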
# LGR2 inh – inhibitors of bursicon-induced Drosophila LGR2 receptor cAMP signaling | HEK293 LGR2, CRE-luciferase, bursicon-stimulated, 4 h | inhibition, % at 9.99 µM | 380,000 compounds, 0.35% hits;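 active means drop in luminescence signal, shown as inhibition above about 50% in the replicate tests, limit read from the data, passing the limit was not always enough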;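 further: agonist challenge used bursicon conditioned medium at about half maximal strength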
# * = called active by the depositor; ? = inconclusive; . = not tested or not shown. In the library only some 2.3% were active in any assay of this set; here they are far more common.
SMILES,EWS-Fli block,FN deposit inh,TWEAK Fn14 block,TROY signal inh,Xi reactivation,LGR2 inh
Cc1cccc(-c2cc(C(=O)Nc3sc(C)c(C)c3C(N)=O)c3ccccc3n2)c1,.,.,5,30,.,.
CC(=O)c1ccc(NC(=O)Nc2ccc([N+](=O)[O-])cc2)cc1,-13,1,11,4,0,-9
O=C(C[C@@H]1C[C@@H]2c3cc(NC(=O)CC4CC4)ccc3O[C@@H]2[C@@H](CO)O1)NCCc1ccccc1,14,-15,.,.,0,-13
CO[C@@H](CN(C)C(=O)c1cnccn1)[C@H](C)CN([C@H](C)CO)S(=O)(=O)c1ccc(F)cc1,-2,0,.,.,0,-8
O=C(/C=C/c1ccco1)Nc1ccc(Oc2ccc(Cl)cc2)cc1,.,.,51*,6,.,.
Cn1c(-c2ccccc2)cnc1SCC(=O)N1CCCCC1,.,.,93*,61*,.,.
COC(=O)c1cccc(NC(=S)Nc2ccc(Cl)c(Cl)c2)c1,-14,-2,-7,-43,0,-12
C=CCN1C(=O)[C@@]2(O[C@@H](CCn3cc([C@H](O)c4ccccc4)nn3)[C@H]([Si](C)(C)c3ccc(OC)cc3)[C@H]2C)c2ccccc21,7,.,.,.,.,.
CS(=O)(=O)N1CCc2cc(-c3csc(NC(=O)C(c4ccccc4)c4ccccc4)n3)ccc21,.,.,2,3,.,0
CCCC#Cc1ccc(CC[C@H]2O[C@H]3CC[C@@H](CO)O[C@H]3C[C@H]2n2cc(C(C)(C)O)nn2)cc1,-6,.,.,.,.,.
CCCCCCCCCCOC(=O)Cn1c(COc2ccccc2OC)[n+](C)c2ccccc21,57*,1,67*,61*,0,54*
CCc1nnc(NC(=O)c2ccc(Cl)c(S(=O)(=O)N3CCc4ccccc4C3)c2)s1,19,-3,14,55*,0,9
O=C(Nc1ccccc1)C1=C[C@H](C2CCCCC2)C[C@H](OCc2ccc(CO)cc2)O1,-20,-2,39,66*,0,-28
C[C@@H]1CCCCO[C@H](CN(C)Cc2ccncc2)[C@H](C)CN([C@@H](C)CO)C(=O)c2cc(NC(=O)NC3CCCCC3)ccc2O1,56*,3,.,.,0,-1
COc1ccc2c3c(n(C)c2c1)[C@H](CO)N(Cc1nccs1)CC31CN(C(=O)CC2CC2)C1,-6,.,.,.,0,19
Cc1nnc(SCc2nnc(-c3cccs3)o2)n1Cc1ccccc1,13,-11,7,12,0,11
CCC(=O)N[C@H]1CC[C@H](CCn2cc(CN(C)C)nn2)O[C@H]1CO,6,13,.,.,0,5
CC(=O)c1ccc(OCc2cc(C(=O)N(C)C(C)c3ccon3)no2)cc1 (stereo unspecified),3,2,84*,-6,0,-9
CC(=O)CC(C)(C)n1nnc(-c2ccccc2)n1,.,.,92*,-3,.,-8
Cc1cc(S(=O)(=O)c2ccc([N+](=O)[O-])cn2)ccc1Br,36,6,60*,72*,0,?
O=C(CCl)N1c2ccccc2SCC1c1ccccc1 (stereo unspecified),61*,-3,8,11,0,6
COc1cccc(NC(=O)Nc2nccc(C)n2)c1,34,-4,62*,26,0,31
COc1ccc(CN(C)C[C@H]2Oc3ccc(NS(=O)(=O)c4ccc(F)cc4)cc3C(=O)N([C@H](C)CO)C[C@H]2C)cc1,-1,.,.,.,0,-11
COc1ccc(S(=O)(=O)N(C)C[C@H]2Oc3c(NC(=O)c4ccncc4)cccc3C(=O)N([C@@H](C)CO)C[C@H]2C)cc1,4,.,.,.,0,10
c1ccc(COc2cccc(-c3cc4nc(NCCOc5ccccc5)ccn4n3)c2)cc1,6,-1,27,-8,0,-3
SMILES,EWS-Fli block,FN deposit inh,TWEAK Fn14 block,TROY signal inh,Xi reactivation,LGR2 inh
C[C@H]1CN(C)C(=O)c2cccc(NS(C)(=O)=O)c2O[C@H]1CN(C)C,.,-13,.,.,0,.
COc1ccc(C(=O)O/N=C(\C)c2ccccc2)cc1,.,.,-7,69*,.,.
O=[N+]([O-])c1ccc(N=NN(CCO)CCO)cc1,-2,-7,-2,-8,0,-14
CC1CCN(c2ccc(NC(=O)c3ccc([N+](=O)[O-])o3)cc2)CC1,13,19,42,9,0,2
CN(C)S(=O)(=O)c1cc(NC(=O)CSc2nn(-c3ccc(Cl)cc3)c(=S)s2)ccc1Cl,.,1,83*,41,0,-11
CC(C)c1ccc(C(O)Cc2nc3ccccc3n2C)cc1 (stereo unspecified),-56,2,31,49,0,-47
Cc1cc(Sc2nnc(/N=C/N(C)C)s2)c2ccccc2n1,5,-3,81*,35,0,55*
C[C@@H]1CN([C@@H](C)CO)C(=O)c2cccc(NS(=O)(=O)c3ccc(F)cc3)c2O[C@H]1CN(C)S(=O)(=O)c1cn(C)cn1,-22,.,.,.,0,-9
CCC(=O)Nc1cc2nn(-c3ccc(OC)cc3)nc2cc1C,.,.,70*,57*,.,?
COc1ccc(Cl)cc1C(=O)O/N=C(\N)c1ccccn1,-57,-4,-12,-29,0,-58
Cc1noc(C)c1NC(=O)N(C)C[C@H]1Oc2ncc(C#CCN(C)C)cc2C(=O)N([C@@H](C)CO)C[C@H]1C,-3,.,.,.,1,5
C[C@@H]1CCCCO[C@@H](CN(C)S(=O)(=O)c2cccs2)[C@@H](C)CN([C@@H](C)CO)C(=O)c2cc(NC(=O)c3ccncc3)ccc2O1,1,-16,.,.,0,-13
CC(=O)N(C)C[C@H]1Oc2ncc(C#C[C@@H](C)O)cc2C(=O)N([C@H](C)CO)C[C@H]1C,-17,2,.,.,0,-1
CCN1/C(=C/c2sc(-c3ccccc3C)c[n+]2C)Sc2ccccc21,65*,-7,63*,47,0,29
CN1OC[C@@H]2CN(C(=O)C(C)(C)C)[C@H](c3cccc(Br)c3)C[C@@H]21,-3,-1,61*,64*,0,-4
C[C@@H]1CN([C@H](C)CO)C(=O)Cc2cc(NS(=O)(=O)c3ccc(Cl)cc3)ccc2O[C@@H]1CN(C)Cc1ccc(-c2ccccc2)cc1,8,.,.,.,0,-2
CC1CCC(C(C)C)C(OC(=O)Cn2c(-c3ccccc3)[n+](C)c3ccccc32)C1 (stereo unspecified),14,2,64*,57*,0,59*
O=C(C1CCCN(S(=O)(=O)c2cccc3nsnc23)C1)N1CC=C(c2ccccc2)CC1 (stereo unspecified),.,.,51*,27,.,.
COc1ccc(NC(=O)c2ccc(-c3ccc(-c4noc(C)n4)cc3C)cc2)cc1N1CCN(C)CC1,9,-9,-24,0,3,104*
C[C@@H]1CCCCO[C@@H](CN(C)C(=O)c2ccncc2)[C@H](C)CN([C@@H](C)CO)C(=O)c2cc(N(C)C)ccc2O1,-1,.,.,.,0,-2

# Screens from PubChem BioAssay.
